Each structure is given as a SMILES string. Activity calls are given as the source filed them. The calls are words filed in the database; no cut-off is given here.

Our source for the IC50, Activity and selectivity ratio values is ChEMBL document CHEMBL1146203, “Acridone-based inhibitors of inosine 5'-monophosphate dehydrogenase: discovery and SAR leading to the identification of N-(2-(6-(4-ethylpiperazin-1-yl)pyridin-3-yl)propan-2-yl)-2- fluoro-9-oxo-9,10-dihydroacridine-3-carboxamide (BMS-566419)” (J Med Chem, 2007).

In data set [1] the test system is PBMC. The data set is described as follows: Inhibition of T cell proliferation in PBMC cells. Conditions: Homo sapiens. Type of data set: functional, cell-based. The essentials: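 Human PBMCs isolated from heparinized whole blood by density gradient and plated at 5 × 10^4 cells/well in RPMI 1640 with 10% FBS. Stimulated with anti-CD3 OKT3 (200 ng/mL) plus soluble anti-CD28 (1 µg/mL). Compounds tested in triplicate from 3.3 µM in 3-fold dilutions with 0.5% DMSO for 72 h.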

Data set [2] concerns the target Inosine-5'-monophosphate dehydrogenase 2 (Homo sapiens, UniProt P12268). The data set is described as follows: Inhibition of human IMPDH2.
Data set [3] deals with CCRF-CEM. The data set is described as follows: Inhibition of CEM cell proliferation. Type of data set: functional, cell-based. Conditions: Homo sapiens. The essentials:
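Human CEM T-lymphoblasts grown in RPMI 1640 with 10% heat-inactivated FBS and penicillin/streptomycin. Seeded at 3000 cells/well with 0.5% DMSO; compounds tested in triplicate from 10 µM top concentration in 3-fold dilutions.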

Data set [4] concerns Rattus norvegicus. The data set is described as follows: Efficacy against Freund's complete adjuvant-induced arthritis in Lewis rat assessed as inhibition of paw swelling at 15 mg/kg, po after 21 days. Type of data set: functional, organism-based. Set-up: dose 15 mg/kg. The procedure, abridged:
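Adjuvant arthritis induced by subcutaneous Freund's complete adjuvant at the tail base in male Lewis rats. Oral dosing once daily for 21 days from day 0, vehicle 60% PEG400/40% 0.01 N HCl, 8 rats per group. Hind paw volume measured by plethysmometry at baseline and over three weeks; increase above baseline calculated; Student's t test against the vehicle group.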

For data set [5], the species on record is Rattus norvegicus. The data set is described as follows: Gastrointestinal toxicity in Lewis rat adjuvant arthritis model. Type of data set: organism-based. Conditions: in vivo. The procedure, abridged: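 Lewis rats in the adjuvant arthritis setting were given escalating oral daily doses for up to 14 days. Animals were monitored for diarrhea and weight loss, with gross examination and histopathology (crypt cell necrosis) used to define the maximum tolerated dose for GI toxicity.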

The nature of data set [6]: Therapeutic index for gastrointestinal toxicity in Lewis rat adjuvant arthritis model. The settings on record: read-out: TI. The procedure, abridged: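 GI therapeutic index in the rat adjuvant arthritis model, calculated as the ratio of exposure (AUC) at the maximum tolerated dose for GI toxicity to the AUC at the lowest efficacious dose.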

Take `CC(C)(NC(=O)c1cc2[nH]c3ccccc3c(=O)c2cc1F)c1ccccc1`: the concentration for half-maximal inhibition (IC50) stood at 0.22 µM in data set [1], 0.011 µM in data set [2] and 0.83 µM in data set [3].

Consider `O=C(NCc1ccccc1)c1ccc2c(=O)c3ccccc3[nH]c2c1`, for which inhibition in data set [2] was half-maximal at 2.2 µM (IC50).

Compound `C[C@@H](NC(=O)c1ccc2c(=O)c3ccccc3[nH]c2c1)c1ccccc1` registered a 50% inhibitory concentration (IC50) in data set [2] of 0.095 µM.

In the case of `COc1cc(C(C)(C)NC(=O)c2cc3[nH]c4ccccc4c(=O)c3cc2F)cnc1N1CCOCC1`, the IC50 in data set [1] worked out at 0.32 µM; in data set [2], 0.02 µM; in data set [3] it was 0.81 µM.

`COc1c(C)c2c(c(O)c1C/C=C(\C)CCC(=O)OCCN1CCOCC1)C(=O)OC2` [MYCOPHENOLATE MOFETIL]: the result in data set [4] was Active. The result in data set [5] was Active. Also, the selectivity ratio in data set [6] came out at 6.9.

In the case of `CC(C)(NC(=O)c1cc2[nH]c3ccccc3c(=O)c2cc1F)c1ccc(S(C)(=O)=O)cc1`, the 50% inhibitory concentration (IC50) was 0.17 µM in data set [1], 0.012 µM in data set [2] and 0.48 µM in data set [3].

Regarding `CN(C)c1cc(C(C)(C)NC(=O)c2cc3[nH]c4ccccc4c(=O)c3cc2F)ccn1`, the half-maximal inhibitory concentration (IC50) in data set [1] worked out at 0.22 µM; in data set [2], 0.014 µM; in data set [3], 0.64 µM.

In the case of `CN(C)S(=O)(=O)c1ccc(C(C)(C)NC(=O)c2cc3[nH]c4ccccc4c(=O)c3cc2F)cc1`, the IC50 was determined as 0.2 µM in data set [1], 0.01 µM in data set [2] and 0.66 µM in data set [3].

Take `COc1c(C)c2c(c(O)c1C/C=C(\C)CCC(=O)O)C(=O)OC2` [MYCOPHENOLIC ACID]: it took 0.13 µM to reach half-maximal inhibition in data set [1] (IC50).

Turning to `CC(C)(NC(=O)c1ccc2c(=O)c3ccccc3[nH]c2c1)c1ccccc1`, the IC50 in data set [1] is 0.73 µM; in data set [2], 0.019 µM.

Consider `CC(C)(NC(=O)c1ccc2c(=O)c3ccccc3[nH]c2c1)c1ccncc1`, for which the half-maximal inhibitory concentration (IC50) in data set [1] amounted to 0.63 µM; in data set [2], 0.053 µM; in data set [3], 2.3 µM.

For the compound `Cc1cc(C(C)(C)NC(=O)c2cc3[nH]c4ccccc4c(=O)c3cc2F)cnc1N1CCOCC1`, the IC50 worked out at 0.27 µM in data set [1], 0.011 µM in data set [2] and 0.87 µM in data set [3].

For the compound `CC(C)(NC(=O)c1cc2[nH]c3ccccc3c(=O)c2cc1F)c1cccnc1`, the half-inhibitory concentration (IC50) in data set [1] was 0.14 µM; in data set [2], 0.011 µM; in data set [3], 0.42 µM.
